Test results taken from PMC7115694 (European Journal of Medicinal Chemistry, 2010).

B1: UDA (protein, UniProt P11218 24-372, looked up)
Lectin/endochitinase 1: QRCGSQGGGGTCPALWCCSIWGWCGDSEPYCGRTCENKCWSGERSDHRCGAAVGNPPCGQDRCCSVHGWCGGGNDYCSGSKCQYRCSSSVRGPRVALSGNSTANSIGNVVVTEPLFDQMFSHRKDCPSQGFYSYHSFLVAAESFPAFGTIGDVATRKREVAAFLAHISQATSGERSDVENPHAWGLCHINTTTVTENDFCTSSDWPCAAGKKYSPRGPIQLTHNFNYGLAGQAIGEDLIQNPDLVEKDPIISFKTALWFWMSQHDNKPSCHDIVLNANSAANRIPNKGVIGNIISRAFGHDDFAVRSSSIGFYKRYCDMLGVSYGHDLKYWFDNTPSSEFQRIQMRVAA

Assays:
Format in all cases: cell-based
Staphylococcus aureus = experiment: MIC by tube dilution method; settings: observed, S. aureus, 37 °C 24 h
Bacillus subtilis = experiment: MIC by tube dilution method; settings: observed, B. subtilis, 37 °C 24 h
Procedure, shortened: (§1)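 Test compound is diluted in double strength nutrient broth (I.P.) by tube dilution, with ciprofloxacin as reference. Samples incubated at 37 °C for 24 h. MIC is the lowest concentration inhibiting microbial growth, transformed into pMIC for analysis.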

Escherichia coli = experiment: MIC by tube dilution method; settings: observed, E. coli, 37 °C 24 h
Procedure, shortened: as §1

Candida albicans = experiment: MIC by tube dilution method; settings: observed, C. albicans, 37 °C 48 h
Aspergillus niger = experiment: MIC by tube dilution method; settings: observed, A. niger, 25 °C 7 d
[1] = test system: S. aureus, B. subtilis and E. coli; experiment: Average antibacterial activity; settings: average antibacterial activity (pMICsa + pMICbs + pMICec)/3
C. albicans and A. niger = experiment: Average antifungal activity; settings: average antifungal activity (pMICca + pMICan)/2
[2] = test system: S. aureus, B. subtilis, E. coli, C. albicans and A. niger; experiment: Average antimicrobial activity; settings: mean of five pMIC values
B. subtilis = experiment: Minimum bactericidal concentration; settings: static when MBC 3-fold higher than MIC
Feline Herpes virus = experiment: organism not typed; settings: for EC50: CRFK, read-out: EC50 Feline Corona Virus
Para-influenza-3 virus = experiment: organism not typed; settings: Vero, read-out: EC50 Para-influenza-3 virus
Reovirus-1 = experiment: organism not typed; settings: Vero, read-out: EC50 Reovirus-1
HEL cells = experiment: Cytotoxicity in uninfected cell cultures; settings: microscopically detectable alteration of cell morphology
Procedure, shortened: (§2)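 Uninfected cell cultures are exposed to serial dilutions of test compound in parallel with the virus cytopathicity assays. Cells are examined microscopically. Minimum cytotoxic concentration is the lowest concentration causing a microscopically detectable alteration of normal cell morphology.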

HeLa cells = experiment: Cytotoxicity in uninfected cell cultures; settings: cell morphology
Procedure, shortened: as §2

Vero cells = experiment: Cytotoxicity in uninfected cell cultures; settings: cell morphology
Procedure, shortened: as §2

Coxsackie virus B4 = experiment: microbe, parasite or virus in culture; settings: Enterovirus B, B4, HeLa, read-out: EC50 Coxsackie virus B4 visual CPE score
Sindbis virus = experiment: microbe, parasite or virus in culture; settings: Vero, read-out: EC50 Sindbis virus
Punta Toro virus = experiment: microbe, parasite or virus in culture; settings: Vero, read-out: EC50 Punta Toro virus
S. aureus = experiment: Minimum bactericidal concentration; settings: static when MBC 3-fold higher than MIC
[3] = test system: Feline Corona virus (FIPV); settings: CRFK cell cultures, MTS assay

Molecule	pMICsa (Staphylococcus aureus)	pMICbs (Bacillus subtilis)	pMICec (Escherichia coli)	pMICca (Candida albicans)	pMICan (Aspergillus niger)	pMICab [1]	pMICaf (C. albicans and A. niger)	pMICam [2]	bacteriostatic/bactericidal action against B. subtilis (B. subtilis)	EC50 (Feline Herpes virus) [µg/mL]	EC50 (Para-influenza-3 virus)	EC50 (Reovirus-1)	Minimum cytotoxic concentration (HEL cells) [µg/mL]	Cytotoxicity Minimum cytotoxic concentration (HeLa cells)	Minimum cytotoxic concentration (Vero cells)	further results
Cc1ccc(C(=O)n2c(-c3ccc(S(=O)(=O)O)cc3)nc3ccccc32)cc1 [Compound 11]	2.10	1.95	2.10	1.50	0.89	2.05	1.20	1.71	active bacteriocidal agents	> 100	> 100 µg/mL	> 100 µg/mL	>100	>100 µg/mL	>100 µg/mL	
Nc1ncnc2c1ncn2C[C@H](O)CO [(S)-DHPA]											> 250 µM	> 250 µM		>250 µM	>250 µM	EC50 (Coxsackie virus B4): > 250 µM; EC50 (Sindbis virus): > 250 µM; EC50 (Punta Toro virus): > 250 µM
CCCCC(=O)n1c(-c2ccc(S(=O)(=O)O)cc2)nc2ccccc21 [Compound 17]	1.76	1.76	1.76	1.46	1.16	1.76	1.31	1.58	active bacteriocidal agents	> 100	> 100 µg/mL	> 100 µg/mL	>100	>100 µg/mL	>100 µg/mL	bacteriostatic/bactericidal action against S. aureus (S. aureus): active bacteriocidal agents
B1																EC50 Feline Herpes Virus (FIPV) [3]: 1.5 µg/mL; EC50 Feline Corona Virus (Feline Herpes virus; CRFK cell cultures, MTS assay): 0.4 µg/mL
